Test results taken from ChEMBL document CHEMBL4480373, “Neuropilin-1 peptide-like ligands with proline mimetics, tested using the improved chemiluminescence affinity detection method” (Medchemcomm, 2019).
Square brackets hold non-standard residues; d marks the D form. Peptide text beside a SMILES is read from it. Oic = O=C(O)[C@@H]1C[C@@H]2CCCC[C@@H]2N1; Hyp = O=C(O)[C@@H]1C[C@@H](O)CN1; Pip(4-aza) = O=C(O)[C@@H]1CNCCN1; hArg = N=C(N)NCCCC[C@H](N)C(=O)O; Tic = O=C(O)[C@@H]1Cc2ccccc2CN1; ΔPro = O=C(O)[C@@H]1C=CCN1; Aze = O=C(O)[C@@H]1CCN1; Dab = NCC[C@H](N)C(=O)O

Assays:
[1] = target: Neuropilin-1 (Rattus norvegicus) (UniProt Q9QWJ9); test: Inhibition of human biotinylated VEGF-A165 binding to Fc-tagged recombinant rat NRP1 receptor at 3 uM after 2 hrs by colorimetric analysis relative to control
Neuropilin-1 [2] = target: T1, Neuropilin-1 (Homo sapiens, UniProt O14786); test: Inhibition of human biotinylated VEGF-A165 binding to recombinant human NRP1 receptor at 25 uM after 2 hrs by chemiluminescence analysis relative to control
T1 sequence (O14786 whole entry): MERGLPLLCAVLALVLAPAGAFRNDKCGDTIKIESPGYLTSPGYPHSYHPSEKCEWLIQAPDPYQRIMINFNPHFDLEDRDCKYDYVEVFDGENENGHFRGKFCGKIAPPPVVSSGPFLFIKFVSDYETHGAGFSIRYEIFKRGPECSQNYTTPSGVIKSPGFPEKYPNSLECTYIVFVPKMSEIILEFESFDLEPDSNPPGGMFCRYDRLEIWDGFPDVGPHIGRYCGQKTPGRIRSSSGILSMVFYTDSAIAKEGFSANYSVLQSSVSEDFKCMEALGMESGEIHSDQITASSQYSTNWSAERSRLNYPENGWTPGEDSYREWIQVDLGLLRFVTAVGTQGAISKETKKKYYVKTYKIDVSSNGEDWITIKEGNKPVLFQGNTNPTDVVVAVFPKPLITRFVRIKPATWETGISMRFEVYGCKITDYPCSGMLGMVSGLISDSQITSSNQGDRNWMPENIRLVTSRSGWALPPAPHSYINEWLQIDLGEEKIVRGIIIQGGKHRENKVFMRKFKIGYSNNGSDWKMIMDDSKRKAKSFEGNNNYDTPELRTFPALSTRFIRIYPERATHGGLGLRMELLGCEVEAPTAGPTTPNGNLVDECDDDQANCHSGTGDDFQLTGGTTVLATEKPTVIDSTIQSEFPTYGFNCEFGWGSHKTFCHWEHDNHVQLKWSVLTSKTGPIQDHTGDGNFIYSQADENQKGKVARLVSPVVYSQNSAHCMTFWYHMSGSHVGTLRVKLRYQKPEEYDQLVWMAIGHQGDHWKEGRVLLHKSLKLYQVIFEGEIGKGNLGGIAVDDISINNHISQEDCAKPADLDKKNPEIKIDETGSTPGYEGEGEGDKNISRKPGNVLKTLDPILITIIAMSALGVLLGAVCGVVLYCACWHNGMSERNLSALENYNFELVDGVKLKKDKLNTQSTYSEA
Outline: (§1)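 Wells coated overnight at 4 °C with recombinant human NRP-1 (200 ng/well), blocked with 0.5% BSA/PBS. Peptide in PBS and biotinylated human VEGF-A165 (400 ng/mL, in PBS with 4 µg/mL heparin) incubated 2 h at room temperature. Detection by streptavidin-HRP and luminol chemiluminescence. Controls: ligand only (positive) and uncoated wells (negative). % inhibition calculated from these. IC50 by nonlinear regression.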

[3] = target: Neuropilin-1 (Rattus norvegicus) (UniProt Q9QWJ9); test: Inhibition of human biotinylated VEGF-A165 binding to Fc-tagged recombinant rat NRP1 receptor at 10 uM after 2 hrs by colorimetric analysis relative to control
Neuropilin-1 [4] = target: T1, Neuropilin-1; test: Inhibition of human biotinylated VEGF-A165 binding to recombinant human NRP1 receptor at 10 uM after 2 hrs by chemiluminescence analysis relative to control; outline: as §1
Neuropilin-1 [5] = target: T1, Neuropilin-1; test: Inhibition of human biotinylated VEGF-A165 binding to recombinant human NRP1 receptor at 100 uM after 2 hrs by chemiluminescence analysis relative to control; outline: as §1
[6] = target: Neuropilin-1 (Rattus norvegicus) (UniProt Q9QWJ9); test: Inhibition of human biotinylated VEGF-A165 binding to Fc-tagged recombinant rat NRP1 receptor at 1 uM after 2 hrs by colorimetric analysis relative to control
Neuropilin-1 [7] = target: Neuropilin-1 (Rattus norvegicus, UniProt Q9QWJ9); test: Inhibition of human biotinylated VEGF-A165 binding to Fc-tagged recombinant rat NRP1 receptor after 2 hrs by colorimetric analysis
Neuropilin-1 [8] = target: T1, Neuropilin-1; test: Inhibition of human biotinylated VEGF-A165 binding to recombinant human NRP1 receptor after 2 hrs by chemiluminescence analysis; outline: as §1
[9] = target: Neuropilin-1 (Rattus norvegicus) (UniProt Q9QWJ9); test: Inhibition of human biotinylated VEGF-A165 binding to Fc-tagged recombinant rat NRP1 receptor at 0.3 uM after 2 hrs by colorimetric analysis relative to control
Neuropilin-1 [10] = target: T1, Neuropilin-1; test: Inhibition of human biotinylated VEGF-A165 binding to recombinant human NRP1 receptor at 50 uM after 2 hrs by chemiluminescence analysis relative to control; outline: as §1
Neuropilin-1 [11] = target: T1, Neuropilin-1; test: Inhibition of human biotinylated VEGF-A165 binding to recombinant human NRP1 receptor at 5 uM after 2 hrs by chemiluminescence analysis relative to control; outline: as §1
[12] = target: Neuropilin-1 (Rattus norvegicus) (UniProt Q9QWJ9); test: Inhibition of human biotinylated VEGF-A165 binding to Fc-tagged recombinant rat NRP1 receptor at 0.1 uM after 2 hrs by colorimetric analysis relative to control
Neuropilin-1 [13] = target: T1, Neuropilin-1; test: Inhibition of human biotinylated VEGF-A165 binding to recombinant human NRP1 receptor at 1 uM after 2 hrs by chemiluminescence analysis relative to control; outline: as §1
Neuropilin-1 [14] = target: T1, Neuropilin-1; test: Inhibition of human biotinylated VEGF-A165 binding to recombinant human NRP1 receptor at 2.5 uM after 2 hrs by chemiluminescence analysis relative to control; outline: as §1
[15] = Half life in human plasma at 1 umol/ml up to 96 hrs by RP-HPLC and LC/MS analysis; assay type: ADME, cell-free
Outline: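 Citrate plasma pooled from four healthy donors, stored at –80 °C, preactivated 20 min at 37 °C with shaking. Aqueous peptide stock diluted into plasma to ~1 µmol/mL final and incubated 0–96 h. Aliquots quenched with equal volume 98% ethanol, centrifuged, supernatant lyophilized, reconstituted in water, analysed by RP-HPLC (LC-MS for selected samples). Half-life obtained by nonlinear regression.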

Row | inhibition [1] | inhibition (Neuropilin-1 [2]) | inhibition [3] | inhibition (Neuropilin-1 [4]) | inhibition (Neuropilin-1 [5]) | inhibition [6] | IC50 (Neuropilin-1 [7]) | IC50 (Neuropilin-1 [8]; read-out: IC50) | inhibition [9] | inhibition (Neuropilin-1 [10]) | inhibition (Neuropilin-1 [11]) | inhibition [12] | inhibition (Neuropilin-1 [13]) | inhibition (Neuropilin-1 [14]) | IC50 (Neuropilin-1 [8]; read-out: pIC50 (converted)) | half-life at 1000 µM [15] | Compound
1 | 79% | 54.1% | 92.2% | 37.1% | 77% | 41.4% | 1 µM | 20.9 µM | 4.7% | 67.9% |  |  |  |  |  |  | N=C(N)NCCCC[C@H](N)C(=O)NCCCC[C@H](N)C(=O)N1CCC[C@H]1C(=O)N1CCC[C@H]1C(=O)N[C@@H](CCCNC(=N)N)C(=O)O (H-K(hArg)PPR-OH)
2 |  | 41.9% |  | 30% | 59.9% |  |  | 48.6 µM |  | 53.6% |  |  |  |  |  |  | N=C(N)NCCCC[C@H](N)C(=O)NCCCC[C@H](N)C(=O)N1CC[C@H]1C(=O)N1CC[C@H]1C(=O)N[C@@H](CCCNC(=N)N)C(=O)O (H-K(hArg)[Aze][Aze]R-OH)
3 | 92.8% | 70.4% | 99.6% | 58.6% | 79.8% | 83.7% | 0.2 µM | 8.9 µM | 59.6% | 76.6% | 43.7% | 35.8% | 13.8% | 31.4% |  |  | N=C(N)NCCCC[C@H](N)C(=O)NCCCC[C@H](N)C(=O)N[C@@H](CCN)C(=O)N1CCC[C@H]1C(=O)N[C@@H](CCCNC(=N)N)C(=O)O (H-K(hArg)[Dab]PR-OH)
4 |  | 69.1% |  | 49.6% | 78.8% |  |  | 11.7 µM |  | 75.8% | 30.1% |  | 7.7% | 12.9% | 10.7 µM |  | N=C(N)NCCCC[C@H](N)C(=O)NCCCC[C@H](N)C(=O)N[C@@H](CCN)C(=O)N1CC[C@H]1C(=O)N[C@@H](CCCNC(=N)N)C(=O)O (H-K(hArg)[Dab][Aze]R-OH)
5 |  | 67.3% |  | 54.3% | 78.6% |  |  | 9.2 µM |  | 76% | 36% |  | 22.5% | 22.3% |  |  | N=C(N)NCCCC[C@H](N)C(=O)NCCCC[C@H](N)C(=O)N[C@@H](CCN)C(=O)N1C[C@H](O)C[C@H]1C(=O)N[C@@H](CCCNC(=N)N)C(=O)O (H-K(hArg)[Dab][Hyp]R-OH)
6 |  | 77.7% |  | 63.4% | 83% |  |  | 2.3 µM |  | 79.5% | 52.3% |  | 37.7% | 50.9% |  | 54.9 h | N=C(N)NCCCC[C@H](N)C(=O)NCCCC[C@H](N)C(=O)N[C@@H](CCN)C(=O)N1[C@H](C(=O)N[C@@H](CCCNC(=N)N)C(=O)O)C[C@@H]2CCCC[C@@H]21 (H-K(hArg)[Dab][Oic]R-OH)
7 |  | 34.8% |  | 20.8% | 51.8% |  |  | 80.5 µM |  | 46% |  |  |  |  |  |  | N=C(N)NCCCC[C@H](N)C(=O)NCCCC[C@H](N)C(=O)N[C@@H](CCN)C(=O)N1CCNC[C@H]1C(=O)N[C@@H](CCCNC(=N)N)C(=O)O (H-K(hArg)[Dab][Pip(4-aza)]R-OH)
8 |  | 35% |  | 31.5% | 0% |  |  | > 100 µM |  | 17.2% |  |  |  |  |  |  | N=C(N)NCCCC[C@H](N)C(=O)NCCCC[C@H](N)C(=O)N[C@@H](CCN)C(=O)N1Cc2ccccc2C[C@H]1C(=O)N[C@@H](CCCNC(=N)N)C(=O)O (H-K(hArg)[Dab][Tic]R-OH)
9 |  | 78.1% |  | 70.7% | 87.1% |  |  | 4.3 µM |  | 84.4% | 58% |  | 29.9% | 44.8% |  | 51.1 h | N=C(N)NCCCC[C@H](N)C(=O)NCCCC[C@H](N)C(=O)N[C@@H](CCN)C(=O)N1CC=C[C@H]1C(=O)N[C@@H](CCCNC(=N)N)C(=O)O (H-K(hArg)[Dab][ΔPro]R-OH)
10 |  | 56.8% |  | 36.7% | 71.7% |  |  | 21.3 µM |  | 63.1% |  |  |  |  |  |  | N=C(N)NCCCC[C@H](N)C(=O)NCCCC[C@H](N)C(=O)N1C[C@H](O)C[C@H]1C(=O)N1C[C@H](O)C[C@H]1C(=O)N[C@@H](CCCNC(=N)N)C(=O)O (H-K(hArg)[Hyp][Hyp]R-OH)
11 |  | 68.2% |  | 53.4% | 83.6% |  |  | 7.2 µM |  | 77.6% | 47.8% |  | 32.9% | 42.1% |  |  | N=C(N)NCCCC[C@H](N)C(=O)NCCCC[C@H](N)C(=O)N1[C@H](C(=O)N2[C@H](C(=O)N[C@@H](CCCNC(=N)N)C(=O)O)C[C@@H]3CCCC[C@@H]32)C[C@@H]2CCCC[C@@H]21 (H-K(hArg)[Oic][Oic]R-OH)
12 |  | 58.7% |  | 45% | 70.8% |  |  | 16 µM |  | 63.3% |  |  |  |  |  |  | N=C(N)NCCCC[C@H](N)C(=O)NCCCC[C@H](N)C(=O)N1CCNC[C@H]1C(=O)N1CCNC[C@H]1C(=O)N[C@@H](CCCNC(=N)N)C(=O)O (H-K(hArg)[Pip(4-aza)][Pip(4-aza)]R-OH)
13 |  | 31.4% |  | 24.7% | 45.2% |  |  | > 100 µM |  | 40.7% |  |  |  |  |  |  | N=C(N)NCCCC[C@H](N)C(=O)NCCCC[C@H](N)C(=O)N1Cc2ccccc2C[C@H]1C(=O)N1Cc2ccccc2C[C@H]1C(=O)N[C@@H](CCCNC(=N)N)C(=O)O (H-K(hArg)[Tic][Tic]R-OH)
14 |  | 61.3% |  | 45.4% | 79.3% |  |  | 14 µM |  | 72.2% |  |  |  |  |  |  | N=C(N)NCCCC[C@H](N)C(=O)NCCCC[C@H](N)C(=O)N1CC=C[C@H]1C(=O)N1CC=C[C@H]1C(=O)N[C@@H](CCCNC(=N)N)C(=O)O (H-K(hArg)[ΔPro][ΔPro]R-OH)
15 |  | 35% |  | 30.8% | 58.2% |  |  | 84.1 µM |  | 43.8% |  |  |  |  | 83.2 µM |  | H-ATWLPPR-OH
